Measured values from ChEMBL document CHEMBL1131420 (J Med Chem, 1998).

Legend:
[1] = target: T1, Sodium-dependent dopamine transporter (Rattus norvegicus, UniProt P23977); assay: Inhibitory activity determined for [3H]DA (Dopamine transporter) uptake by striated synaptosomes; format: subcellular, Brain
[2] = target: T1, Sodium-dependent dopamine transporter; assay: Binding affinity for [3H]DA (Dopamine transporter) uptake by striated synaptosomes; format: subcellular, Brain
Method in brief: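 Striatal synaptosomes in Krebs-Ringer-HEPES (125 mM NaCl, 4.8 mM KCl, 1.2 mM MgSO4, 25 mM HEPES, pH 7.4). After 30 min drug preincubation, [3H]DA was added at about 5 nM. Uptake lasted 5 min and ended by rapid filtration. […] Ki was derived by Cheng–Prusoff with Kd 57 nM. Values are the mean of 2–3 experiments.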

[3] = target: T2, Sodium-dependent serotonin transporter (Rattus norvegicus, UniProt P31652); assay: Inhibitory activity against Serotonin transporter was determined for [3H]5-HT (serotonin) uptake by striated synaptosomes; format: subcellular, Brain
T2 sequence (P31652 whole entry): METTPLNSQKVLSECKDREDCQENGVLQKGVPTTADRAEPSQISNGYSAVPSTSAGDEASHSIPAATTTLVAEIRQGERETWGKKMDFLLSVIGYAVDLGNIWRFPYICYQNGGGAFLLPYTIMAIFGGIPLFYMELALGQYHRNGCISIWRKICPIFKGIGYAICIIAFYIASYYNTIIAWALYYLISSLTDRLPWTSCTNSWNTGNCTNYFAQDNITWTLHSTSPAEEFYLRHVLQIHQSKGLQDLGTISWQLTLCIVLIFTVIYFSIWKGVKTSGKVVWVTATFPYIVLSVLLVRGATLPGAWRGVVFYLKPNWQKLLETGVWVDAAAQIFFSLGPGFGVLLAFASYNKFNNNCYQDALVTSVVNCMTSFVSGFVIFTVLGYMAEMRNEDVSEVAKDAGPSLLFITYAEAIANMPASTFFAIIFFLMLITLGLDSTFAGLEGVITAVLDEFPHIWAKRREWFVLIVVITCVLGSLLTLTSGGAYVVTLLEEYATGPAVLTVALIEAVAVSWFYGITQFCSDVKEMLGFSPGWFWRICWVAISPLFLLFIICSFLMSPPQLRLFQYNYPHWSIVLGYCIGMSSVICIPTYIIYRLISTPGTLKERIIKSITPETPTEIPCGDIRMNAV

[4] = target: T1, Sodium-dependent dopamine transporter; assay: (§1) Inhibitory activity on dopamine transporters of rat striated membranes using [3H]- mazindol.
Method in brief: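 Striatal membrane homogenate was added to tubes holding drug and about 4 nM [3H]mazindol in Krebs-Ringer-HEPES (pH 7.4). Incubation was 1 h at 4 °C, followed by filtration.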

[5] = target: T1, Sodium-dependent dopamine transporter; assay: Binding affinity of compound on dopamine transporters of rat striated membranes using [3H]- mazindol.; format: cell membranes, Membrane
Method in brief: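 Striatal membrane homogenate was added to tubes holding drug and about 4 nM [3H]mazindol in Krebs-Ringer-HEPES (pH 7.4). Incubation was 1 h at 4 °C, followed by filtration. […] Values are the mean of 2–3 experiments.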

[6] = target: Monoamine transporters; serotonin & dopamine (Rattus norvegicus) (UniProt P31652+P23977); assay: Ratio of Ki value for 5-HT to that of DA.; format: protein assay
Chain of Monoamine transporters; serotonin & dopamine (Rattus norvegicus) (P23977 whole entry, looked up): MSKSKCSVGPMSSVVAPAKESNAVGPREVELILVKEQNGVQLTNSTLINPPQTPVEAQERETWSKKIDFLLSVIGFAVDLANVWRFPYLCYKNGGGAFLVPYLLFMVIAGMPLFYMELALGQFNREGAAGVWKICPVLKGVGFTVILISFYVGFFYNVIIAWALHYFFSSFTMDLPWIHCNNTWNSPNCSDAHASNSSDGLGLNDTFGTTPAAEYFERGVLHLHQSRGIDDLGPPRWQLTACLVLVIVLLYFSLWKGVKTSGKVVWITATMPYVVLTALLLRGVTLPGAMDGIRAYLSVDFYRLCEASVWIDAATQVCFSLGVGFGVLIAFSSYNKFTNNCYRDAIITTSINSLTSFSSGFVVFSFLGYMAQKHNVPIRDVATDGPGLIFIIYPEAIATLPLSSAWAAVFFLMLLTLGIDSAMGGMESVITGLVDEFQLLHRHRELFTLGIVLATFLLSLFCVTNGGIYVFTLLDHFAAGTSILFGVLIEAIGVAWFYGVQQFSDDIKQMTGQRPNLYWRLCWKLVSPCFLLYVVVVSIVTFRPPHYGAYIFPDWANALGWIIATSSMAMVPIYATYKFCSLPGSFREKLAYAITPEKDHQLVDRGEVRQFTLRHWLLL
Chain of Monoamine transporters; serotonin & dopamine (Rattus norvegicus) (P31652 whole entry, looked up): as the sequence (P31652 whole entry) above

[7] = target: T2, Sodium-dependent serotonin transporter; assay: Binding affinity for Serotonin transporter was determined by [3H]5-HT (serotonin) uptake by striated synaptosomes; format: subcellular, Brain
[8] = target: T1, Sodium-dependent dopamine transporter; assay: as §1; remark: listed apart in the source
[9] = target: T1, Sodium-dependent dopamine transporter; assay: Inhibitory activity on dopamine transporter of rat striated membranes using [3H]- mazindol.

T1 sequence (P23977 whole entry): as the sequence (P23977 whole entry, looked up) above

| SMILES | IC50 [1] | Ki [2] | IC50 [3] | IC50 [4] | Ki [5] | Uptake ratio [6] | Ki [7] | IC50 [8] | IC50 [9] |
| --- | --- | --- | --- | --- | --- | --- | --- | --- | --- |
| CN1C2CC[C@@H]1C[C@@H](c1ccc(F)cc1)[C@H]2c1ccccc1 | 4.95 nM | 4.58 nM | 134 nM | 11.4 nM | 6 nM | 26.6 | 122 nM | – | – |
| CCC[C@H]1C(c2ccc(C)cc2)C[C@H]2CCC1N2C (stereo not given in full) | 1.19 nM | 1.1 nM | 11.3 nM | 2.97 nM | 1.57 nM | 9.35 | 10.3 nM | – | – |
| COC(=O)[C@H]1C(c2ccccc2)C[C@H]2CCC1N2C (stereo not given in full) | 57.9 nM | 53.7 nM | – | 163 nM | 89.4 nM | – | – | – | – |
| CN1C2CC[C@@H]1CC(c1ccccc1)[C@@H]2c1ccccc1 (stereo not given in full) [listing 1 of 2 here] | 31.1 nM | 28.9 nM | 1200 nM | 96.5 nM | 49.9 nM | – | 1100 nM | – | – |
| CCC[C@H]1C(c2ccc(F)cc2)C[C@H]2CCC1N2C (stereo not given in full) | 2.16 nM | 1.99 nM | 23.7 nM | 10 nM | 5.28 nM | 10.9 | 21.7 nM | – | – |
| Cc1ccc(C2C[C@H]3CCC([C@H]2c2ccccc2)N3C)cc1 (stereo not given in full) | 3.09 nM | 2.87 nM | 80.8 nM | 4.98 nM | 2.58 nM | 25.7 | 73.8 nM | – | – |
| CCC[C@H]1C2CC[C@H](C[C@H]1c1ccccc1)N2C | 32.6 nM | 30.2 nM | 427 nM | 141 nM | 74.9 nM | 12.9 | 389 nM | – | – |
| Cc1ccc([C@@H]2C[C@H]3CCC([C@@H]2c2ccccc2)N3C)cc1 | 4.48 nM | 4.16 nM | 314 nM | 5.55 nM | 2.87 nM | 68.9 | 287 nM | – | – |
| CCC[C@H]1C(c2ccccc2)C[C@H]2CCC1N2C (stereo not given in full) | 7.46 nM | 6.89 nM | 95.4 nM | 23.1 nM | 12.2 nM | 12.6 | 86.8 nM | – | – |
| CN1C2CC[C@@H]1CC(c1ccccc1)[C@@H]2c1ccccc1 (mixture of isomers) | – | – | – | – | – | – | – | 28 nM | – |
| CCCC[C@H]1C(c2ccc(C)cc2)C[C@H]2CCC1N2C (stereo not given in full) | 1.42 nM | 1.31 nM | 16.5 nM | 3.43 nM | 1.82 nM | 11.5 | 15.1 nM | – | – |
| CN1C2CC[C@@H]1CC(c1ccccc1)[C@@H]2c1ccccc1 (stereo not given in full) [listing 2 of 2 here] | – | – | – | – | – | 38.1 | – | – | – |
| CCC[C@H]1C2CC[C@H](C[C@H]1c1ccc(C)cc1)N2C | 12.8 nM | 11.8 nM | 54.8 nM | 18.2 nM | 8.91 nM | 4.25 | 50.1 nM | – | – |
| CCCC[C@H]1C2CC[C@H](C[C@H]1c1ccc(C)cc1)N2C | 10.9 nM | 10.1 nM | 55.8 nM | 21.6 nM | 11.4 nM | 5.1 | 51 nM | – | – |
| CCC[C@H]1C2CC[C@H](C[C@H]1c1ccc(F)cc1)N2C | 13.1 nM | 12.1 nM | 109 nM | 37.1 nM | 21.1 nM | 8.2 | 99.6 nM | – | – |
| CN1C2CC[C@@H]1C[C@@H](c1ccccc1)[C@H]2c1ccccc1 | 12.6 nM | 11.7 nM | 823 nM | 26.6 nM | 13.8 nM | 64.3 | 753 nM | – | – |
| COC(=O)[C@@H]1C2CC[C@H](C[C@@H]1c1ccc(C)cc1)N2C | 7.47 nM | 6.92 nM | – | – | 5.76 nM | – | – | – | 10.5 nM |
